Rows were chosen to be rich in hits. Some 3.1% of all compounds tested hit in one or more screens of this group.
HCV core dimer = blocks dimerization of HCV core protein | TR-FRET GST/Flag-core106 dimerization, 1536-well | inhibition, % at 5 µM | actives 0.33% (n = 300,000) | AID 1899;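 active = inhibition above the mean of all tested compounds plus 3 SD, set per screening campaign, cut at about 45% in these data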
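Assay system: tagged HCV core106 pair (GST and Flag); medium: KF-containing HEPES buffer, pH 7.45, DTT, CHAPS, BSA; also added: Eu donor and XL665 acceptor anti-tag antibodies; dosing: 5 µM single dose; timing: compound-protein-antibody incubation 4 h at 22.5 °C; signal: TR-FRET 671 and 617 nm emission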
CTSL1 counter = cathepsin L1 inhibition, PFM18AAP counter-screen; recombinant F. hepatica cathepsin L1, Z-Leu-Arg-MCA fluorescence; inhibition, % at 5.96 µM; actives 0.49% (n = 300,000);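 active = inhibition above the mean of all tested compounds plus 3 SD, set per screening campaign, cut at about 17% in these data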
NadD block = inhibitors of Staphylococcus aureus NadD; purified NadD enzyme, colorimetric absorbance read-out; inhibition, % at 20 µM; actives 0.78% (n = 360,000); AID 602399; in the data active = inhibition above about 26%
Myeloid diff MLP = compounds promoting myeloid differentiation | ER-HoxA9 myeloid progenitors, lysozyme-GFP differentiation, flow cytometry | calls only at 10 µM | actives 1% (n = 360,000) | AID 624256;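 active = normalized GFP-positive differentiation at or above the plate's own cutoff, the solvent-only control mean plus 3 SD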;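 note: cells exposed to compound for four days before flow analysis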
PP5 primary = PP5 (human) phosphatase inhibition | purified PP5c, OMFP substrate fluorescence | inhibition, % at 6.7 µM | actives 0.18% (n = 320,000);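 active = inhibition above the campaign's mean inhibition across all tested compounds plus 3 SD, cut at about 9.5% in these data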
PP1 counter = counter-screen for PP5 inhibitors: inhibitors of human PP1-alpha; P62136; inhibition, % at 6.7 µM; actives 0.9% (n = 320,000); purified PP1alpha, OMFP fluorescence; AID 2235;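 active = inhibition above the mean inhibition of all tested compounds plus 3 SD, computed separately for each screening campaign, cut at about 15% in these data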
Target sequence (P62136 whole entry, looked up): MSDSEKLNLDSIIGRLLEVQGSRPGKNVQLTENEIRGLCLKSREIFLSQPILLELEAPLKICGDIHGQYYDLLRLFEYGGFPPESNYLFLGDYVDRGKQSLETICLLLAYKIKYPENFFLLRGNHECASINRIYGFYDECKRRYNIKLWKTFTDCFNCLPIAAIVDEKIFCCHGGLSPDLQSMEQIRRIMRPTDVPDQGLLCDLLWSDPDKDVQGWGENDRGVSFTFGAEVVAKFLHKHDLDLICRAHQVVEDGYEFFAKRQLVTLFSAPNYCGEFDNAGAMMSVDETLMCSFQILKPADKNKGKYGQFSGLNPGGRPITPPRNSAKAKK
PP1 confirm = confirmation of human PP1 phosphatase inhibitors; shares compounds with PP1 counter; purified PP1alpha, OMFP substrate fluorescence; inhibition, % at 6.7 µM; actives 52% (n = 1,900); AID 2358;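 active = mean PP1 inhibition above a set limit taken from the earlier primary screen, cut at about 15% in these data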
PP5 inh counter = inhibits human PP5 phosphatase in PP1 counter-screen. actives 4% (n = 1,900). inhibition, % at 6.7 µM. shares compounds with PP1 counter. AID 2360. purified PP5c, OMFP fluorescence;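 active = mean PP5 inhibition over triplicate wells above about 9.5% taken from the earlier PP1 screen, limit read from the data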
Each line names hits and unclear results; the compound was inactive in the other large screens (follow-up assays come after a bar, where shown).

COc1ccc(S(=O)(=O)N2CCOCC2)cc1NC(=O)C1CC1	none (no result: HCV core dimer, CTSL1 counter, PP5 primary, PP1 counter)
O=C(Nc1nnc(-c2ccccc2)o1)c1nc2ccccc2s1	PP1 counter 25 | PP1 confirm 28 | PP5 inh counter inactive
Cc1cc(C)c2cc(C#N)c(N3CCCN(S(=O)(=O)c4ccccc4)CC3)nc2c1	none (no result: NadD block, Myeloid diff MLP)
CC1=CC(=O)c2c(O)ccc(O)c2C1=O	HCV core dimer 70, CTSL1 counter 18, PP1 counter 28 (no result: NadD block, Myeloid diff MLP) | PP1 confirm inactive | PP5 inh counter 28
CC(c1ccccc1)n1ccnc1CO (stereo not given)	none (no result: HCV core dimer, CTSL1 counter, PP5 primary, PP1 counter)
Cc1cc(NC(=O)CSc2ccc(-c3ccc(Br)cc3)nn2)no1	PP1 counter 18 | PP1 confirm inactive | PP5 inh counter inactive
Cc1ccccc1C(=O)N1CCN(CCNC(=O)C(=O)Nc2ccc(Br)cc2)CC1	none
Cc1cccc(N2CCN(S(=O)(=O)c3ccc4c(c3)CC(=O)N4C)CC2)c1C	PP1 counter 17.8 | PP1 confirm inactive | PP5 inh counter inactive
Cc1ccc(S(=O)(=O)N2[C@@H](c3cccc(Cl)c3)C(C(=O)O)=CC[C@H]2c2ccc(C(C)C)cc2)cc1	PP1 counter 29 | PP1 confirm 21 | PP5 inh counter inactive
CCCn1c(CN2CCN(C(=O)OCC)CC2)nc2c1c(=O)n(C)c(=O)n2C	PP1 counter 55 | PP1 confirm inactive | PP5 inh counter inactive
COc1ccc(NC(=O)NNC(=O)COc2ccc3cc(Br)ccc3c2)cc1OC	PP1 counter 25 | PP1 confirm 25 | PP5 inh counter inactive
Cc1ccc(S(=O)(=O)N2CCOC2CNC(=O)C(=O)NCCc2ccc(S(N)(=O)=O)cc2)cc1 (stereo not given)	none
O=C(N/N=C/c1ccccn1)c1cc(-c2cccc3ccccc23)n[nH]1	PP1 counter 19 | PP1 confirm 27 | PP5 inh counter inactive
OC(c1ccc(Cl)c(F)c1)c1ncc(-c2ccc(F)cc2)[nH]1 (stereo not given)	none (no result: HCV core dimer, CTSL1 counter, PP5 primary, PP1 counter)
O=C(CN1CCc2ccccc2C1)Nc1ccccc1F	none (no result: Myeloid diff MLP)
COc1ccc(C=Nc2cccc3c(=O)[nH][nH]c(=O)c23)c2ccccc12	none
Cc1nnc2sc(-c3ccc(NC(=O)CSc4ccc(Cl)cc4)cc3)nn12	PP1 counter 18 | PP1 confirm inactive | PP5 inh counter inactive
CCOC(=O)C1(C)CCN1C(=O)COc1ccc(C(C)(C)C)cc1 (stereo not given)	none (no result: HCV core dimer, CTSL1 counter, PP5 primary, PP1 counter)
COc1cccc(NC(=S)N2CCN(C/C=C/c3ccccc3)CC2)c1	none
COc1ccc(O)c(/C=N/Nc2nc(Nc3ccccc3)nc(-n3nc(C)cc3C)n2)c1	PP1 counter 21.3 | PP1 confirm 25.2 | PP5 inh counter inactive
COc1ccccc1CNC(=O)Cn1nc(C)c([N+](=O)[O-])c1C	none
Cc1cc(C(=O)OCC(=O)Nc2ccccc2C#N)c(C)o1	none (no result: HCV core dimer, CTSL1 counter, PP5 primary, PP1 counter)
c1cc2ccc3ccc(-n4cnnn4)c4ccc(c1)c2c34	PP1 counter 20 | PP1 confirm 23 | PP5 inh counter inactive
Cc1cccc(NC(=O)Cn2c(C)c(C#N)c3ccccc32)c1C	PP1 counter 21 | PP1 confirm 19 | PP5 inh counter inactive
COc1cc2oc(=O)ccc2cc1[C@@H](O)[C@@H]1OC(C)(C)OC1(C)C	none (no result: HCV core dimer, CTSL1 counter)
CCN(Cc1ccccc1)S(=O)(=O)c1ccc(C(=O)Nc2nnc(C3CC3)o2)cc1	PP1 counter 43 | PP1 confirm 34 | PP5 inh counter inactive
O=C(Nc1ccccn1)c1cc2cc([N+](=O)[O-])ccc2s1	PP1 counter 21 | PP1 confirm 18 | PP5 inh counter inactive
CC(C)NC(=O)NC(=O)CSc1nnc(COc2ccccc2F)n1C(C)C1CC2CCC1C2 (stereo not given)	PP5 primary 10.1, PP1 counter 21.3 | PP1 confirm inactive | PP5 inh counter inactive
CCCNC(=O)c1cc(C2CCCN(C(=O)c3ccc4ccccc4c3)C2)on1 (stereo not given)	none (no result: HCV core dimer, CTSL1 counter, PP5 primary, PP1 counter)
Cc1ccccc1Nc1nc(N)nc(COC(=O)c2ccc([N+](=O)[O-])o2)n1	none (no result: HCV core dimer, CTSL1 counter)
Cc1cc(NC(=O)c2ccc(Cl)cc2)c(C)cc1O	none
O=c1cc(-c2ccccc2)nc2c(-c3ccccc3)c(C(F)(F)F)[nH]n12	PP1 counter 33 | PP1 confirm 33 | PP5 inh counter inactive
C#CCNC(=O)C1=C[C@@H](c2csc3ccccc23)C[C@@H](OCc2ccc(CO)cc2)O1	PP1 counter 73 | PP1 confirm inactive | PP5 inh counter inactive
O=C(N/N=C/c1ccc(O)c(O)c1O)/C(=C/c1ccc([N+](=O)[O-])cc1)NC(=O)c1ccccc1	NadD block 43.6, PP1 counter 31.9 | PP1 confirm 36.3 | PP5 inh counter inactive
CCc1nc2ccccc2c(C(=O)O)c1C	none
CCn1cc(C(=O)O)c(=O)c2cc(F)c(N3CCN(C)CC3)cc21	none
CCOC(=O)Cc1cc(=O)n(-c2nc3ccccc3s2)[nH]1	PP1 counter 44 | PP1 confirm inactive | PP5 inh counter inactive
CCOC(=O)c1sc(-n2[nH]c(C)cc2=O)nc1C	PP1 counter 19 | PP1 confirm inactive | PP5 inh counter inactive
Cc1ccc2c(c1)cc1c(=O)n(CC(=O)NCCCc3ccccc3)nc(C)n12	none
CC(=O)Oc1ccc2c(=O)c(Oc3ccccc3[N+](=O)[O-])coc2c1	PP1 counter 56.3 | PP1 confirm inactive | PP5 inh counter inactive
COC(=O)C1=C(C)N(c2ccc(F)cc2)C(=O)C1	none
COCCNC(=O)CN(CCc1ccccc1)S(=O)(=O)c1ccc(Br)cc1	PP1 counter 33 | PP1 confirm inactive | PP5 inh counter inactive
CC(=O)NC1=C(NC2CCS(=O)(=O)C2)C(=O)c2ccccc2C1=O (stereo not given)	none

Assay outcomes (PubChem BioAssay)
